Source: the RNAGym collection of RNA variant scans (doi:10.1126/science.aae0568)
This sample holds only a part of the variants without activity.

B1: tRNA (parent)
chain: GUUCCGUUGGCGUAAUGGUAACGCGUCUCCCUCCUAAGGAGAAGACUGCGGGUUCGAGUCCCGUACGGAACG

Variants of: B1
Assay: yeast fitness relative to wild type (ratio to wild type); higher = fitter; tRNA-Arg(CCU), competitive growth, 37 C, YPD
In short: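 Amplicons of the tRNA-Arg(CCU) gene were sequenced, 100-nucleotide paired-end, from the start population and from each end population of a pooled yeast competition. The competition, in six parallel replicates, lasted 24 hours in YPD at 37°C. Fitness relative to wild type was calculated from changes in genotype frequencies. Genotypes had to have ≥ 100 starting reads, and estimates < 0.5 were set to 0.5.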

Variant	yeast fitness
GUUUCGUUGGAGUAAUGGUAACGCGUCUCCCUCCUACGGAGAAGACUGUGGGUUCGAGUGCCGUACGGACCG [C4U C11A A37C C49U C60G A70C]	≤ 0.5
GUUUGGUUGGCGUAACGGUAACGGGUCUCCCUCCUAAGGAGCAGACUGCGGGUUCGAAUCCCGUACGGAACG [C4U C5G U16C C24G A42C G58A]	0.571
GUUUGGUUGGCGUAAUGGUAACGCGUCCCCCUCCUAAGGAGAAGACUGCGGGUUCGAGUCCCGUGCGGAACG [C4U C5G U28C A65G]	0.562
GUUUGGUUGACGUAAUGGUAACGUGUCUCCCUCCUCAGGAGAAGACUGCGGGUUCAAGUCCCGUACGGAACG [C4U C5G G10A C24U A36C G56A]	0.651
GUUUCGUUGGGGUAAUGGUAACGCGUCUCCCUCCUAAGGAGAAGUCUGUGGGUUCGAGUCGCGUACGGAACG [C4U C11G A45U C49U C61G]	≤ 0.5
GUUUGGUUGGCGUAAUGGUAACGCGUCUCCCUCCUACGGAGAAGACUGCGGGUUCGAAUCCUGUACGGAACG [C4U C5G A37C G58A C62U]	≤ 0.5
GUUUCGUUGGGGUAAUGGUAACGCGUCUCCCUCUUAAGGAGAAGACUGCGGGUUAGAGUCCCGUUCGGAGCG [C4U C11G C34U C55A A65U A70G]	≤ 0.5
GUUUGGUUGGCGUAAUGGUAACGCGUCUGCGUCCUACGGAGAAGACUGCGGGUUCGGGUCCCGUAAGGAACG [C4U C5G C29G C31G A37C A57G C66A]	≤ 0.5
GUUUCGUUGGAGUAAUGGUAACGCGUCUCCCUCCUAAGGAGGAGACUCCGGGUUCGAGUCCCUUACAGAACG [C4U C11A A42G G48C G63U G67A]	≤ 0.5
GUUUCGUUGGAAUAAUGGUAACGCGUCUCCCUCCUAAGGAGAAGACUACGGGUUCGAGUCCCGUACAGAACG [C4U C11A G12A G48A G67A]	≤ 0.5
GUUUCGUUGGUGUAGUGGUAACGCGUCUCCCUCCUAAGGAGAAGACUGCGGGUUCGAGUCCCGUACGGAACG [C4U C11U A15G]	0.713
GUUUGGUUGGAGUAAUGGUAACGCGUCUCCCUCCUAAGGAGAAGACUGCGGGUUCGAGUCCCGUAAGGAACG [C4U C5G C11A C66A]	≤ 0.5
GUUUCGUUGGAGUAAUGGUAACGCGUCUUCCUCCUAAGGAGAAGACUGAGGGUUCGAGUCCCGUACGGAACG [C4U C11A C29U C49A]	≤ 0.5
GUUUCGUUGGAGUAAUGGUAACGCGUCUCCCUCCUAAGGAGAAGACUGCGGGUUCGAGUCCCGUACGGAGCG [C4U C11A A70G]	≤ 0.5
GUUUGGUUGGCGUAAUGGUAACGCGUCUCCCUCCUAAGGAGAAGACUGCGGGUUCGAGUCCCGUACGGAACG [C4U C5G]	0.95
GUUUCGUUGGUGUAAUGGUAACGCGUCAGCCUCCUAAGGAGAAGACUGCGAGUUCAAGUCCCGUACCGAACG [C4U C11U U28A C29G G51A G56A G67C]	≤ 0.5
GUUUCGUUGGUGUAAUGGUAACGCCUCUCCCUCCUAAGGAAAAGACUGCGGGUUCGCAUCCCGUACGGAACG [C4U C11U G25C G41A A57C G58A]	≤ 0.5
GUUUCGUUGGGGUAAUGGUAACGCGUCUCGCUCCUAAGGAGAAGACCGCGGGUUCGAGUCCCGUACGGAACG [C4U C11G C30G U47C]	≤ 0.5
GUUUCGUUGGUGUAAUGGUAACGCGUCUCCCUCCUAAGGAGAAGGCUGCGGGUUCGAGUCCCGUACGGAACG [C4U C11U A45G]	0.687

Variant	yeast fitness
GUUUCGUUGGUGUAAUGGUAACGCGUCUCCCUCCUAAGGAGAAGCCUGCGGGUUCGAGUCCCGUACGGAACG [C4U C11U A45C]	0.7
GUUUCGUUGGUGUAGUGGUAACGCGUCUCCCUCUUAAGGAGAAGACUGCGGGUUCGAGUCCCGUACGGAACG [C4U C11U A15G C34U]	≤ 0.5
GUUUCGUUGGGGUAAUGGUAACGCGUCUCCCUCCUAAGGAGAAGACUGCGGGUUUGAAUCCCGUACGGAACG [C4U C11G C55U G58A]	≤ 0.5
GUUUUGUUGGCGUAAUGGUAACGCGUCUCCCUCCUUAGGAGAAGACUGCGGGUUCGAGUCCCGUACGGAACG [C4U C5U A36U]	0.625
GUUUCGUUGGAGUAAUGGUAACGCGUCUCCCUCCUAAGGAGAAGAUUGCGGGUUCGAGUCCCGUACGGAACG [C4U C11A C46U]	0.661
GUUUUGUUGGCGUAAUGGUAACGCGUCUCCCUCCUAAGGAGAAGAGUGCGGGUUCGAGUCCCGUACGGAACG [C4U C5U C46G]	0.515
GUUUUGUUGGCGUAAUGGUAACGCGUCUCCCUCCUAAGGAGAAGACUACGCGUUCGAGUCCCGUACGGAACG [C4U C5U G48A G51C]	≤ 0.5
GUUUGGUUGGCGUAAUGGUAACGCGUAUCCCUCCUAAGGAGAAGACUGCGGGUUCGAGUCCCGUACGGAACG [C4U C5G C27A]	≤ 0.5
GUUUUGUUGGCGUAAUGAUAACGCAUCUCCCUUCUAAGGAGAAGACUACGGAUUCGAGUCCCGUCCGAAACG [C4U C5U G18A G25A C33U G48A G52A A65C G68A]	≤ 0.5
GUUUCGUUGGGGUAAUGGUAACGAGUCUUCCUCCUAAGGAGAAGACUGCGGGUUCGAGUCCCGUACGGAACG [C4U C11G C24A C29U]	≤ 0.5
GUUUCGUUGGGGUAAUGGUAACGCGUCUUCCUCCUAAGGAGAAGACUACGGAUUCGAGUCCCGUACGGAACG [C4U C11G C29U G48A G52A]	≤ 0.5
GUUUCGUUGGAGUAAUGGUAACGCGUCUCCCUCCUACGGAGAAGACUGCGGGUUCGGGUCCCGUACGGAACG [C4U C11A A37C A57G]	≤ 0.5
GUUUCGUUGGGGUAAUGGUAACGCGUCUCCCUCCUAAGGAAAAGACUGCGGGUUCGAGUCCCGUACGGAACG [C4U C11G G41A]	≤ 0.5
GUUUGGUUGGCGUAAUGGUGACGCGUCUUCCUCCUAAGGAGAAGACUCCGGGUUCGAGUCCCCUACGGAACG [C4U C5G A20G C29U G48C G63C]	≤ 0.5
GUUUCGUUGGGGUAAUGCUAACGCGUCUCCCUCCUAAGGAGAAGACAGCGGGUUCGAGUCCCGUACGGUACG [C4U C11G G18C U47A A69U]	0.699
GUUUUGUUAACGUACUGGUAACGCGUCUCCCUCCUAAGGAGAAGAAUGCGGGUUCGAGUCCCGUACGGAACG [C4U C5U G9A G10A A15C C46A]	0.619
GUUUCGUUGGGGUAAUGGUAACGCGUCUCCCUCCUAAGGAGAAGACUGCGGGUUCGAGUCCCGUAAGGAACG [C4U C11G C66A]	≤ 0.5
GUUUGGUUGGCGUAUUGGUAAGGCGUCUCUCUCCUAAGGAGAAGACUGCGGGGUCGAAACCCGUACGGAACG [C4U C5G A15U C22G C30U U53G G58A U59A]	0.603
GUUUUGUUGGCAUAAUGGUACCGCGUUUCCCUCCUAAGGAGAAGACUGCGGGUUCGAGUCCCGUACGGAACG [C4U C5U G12A A21C C27U]	≤ 0.5
